Measured values taken from ChEMBL document CHEMBL4613254, “Using the Cancer Dependency Map to Identify the Mechanism of Action of a Cytotoxic Alkenyl Derivative from the Fruit of Choerospondias axillaris” (J Nat Prod, 2020).
Calls of active or inactive are those of the source. The rule behind the calls is not given here.

Tests used:
Hep293TT = assay: Growth inhibition of human Hep293TT cells assessed as reduction in cell viability after 48 hrs by SRB assay; type: functional
How it was run: (§1)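 Cells were kept in RPMI-1640 with 5% FBS and 50 μg/mL gentamicin at 37 °C and 5% CO2, and plated at 4,000–6,000 cells/well to adhere overnight. Compounds in DMSO (0.5% v/v final) went to triplicate wells for 48 h. Cells were fixed with 10% TCA, and time-0 plates were fixed at dosing. SRB absorbance was read at 560 nm, with GI50 fitted by non-linear regression for each experiment.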

[1] = Growth inhibition of human SJCRH30 cells assessed as reduction in cell viability after 48 hrs by SRB assay; type: functional; how it was run: as §1
[2] = Growth inhibition of human D283 cells assessed as reduction in cell viability after 48 hrs by SRB assay; type: functional; settings: D283, 48 h
How it was run: (§2)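 Cells were grown in IMEM with 5% FBS and 25 μg/mL gentamicin at 37 °C and 5% CO2, then seeded at 4,000–6,000 cells/well overnight. DMSO solutions (0.5% v/v final) were added to triplicate wells for 48 h, and time-0 plates were fixed at addition. Fixation was with TCA; for D283, 20% TCA was added straight into the medium. SRB absorbance at 560 nm gave GI50 by non-linear regression.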

A673 [3] = assay: Growth inhibition of human A673 cells assessed as reduction in cell viability after 48 hrs by SRB assay; type: functional; settings: A673, 48 h; how it was run: as §1
HeLa = assay: Cytotoxicity against human HeLa cells assessed as reduction in cell viability; type: functional, cell-based
A2780 = assay: Cytotoxicity against human A2780 cells assessed as reduction in cell viability; type: functional, cell-based
HCT-15 = assay: Cytotoxicity against human HCT15 cells assessed as reduction in cell viability; type: functional, cell-based
[4] = biological target: T1, Monocarboxylate transporter 1 (Homo sapiens) (UniProt P53985); assay: Inhibition of MCT1 in human A673 cells assessed as reduction in BrPA-induced cytotoxicity at 10 nM by SRB assay; type: cell-based
T1 sequence (whole entry): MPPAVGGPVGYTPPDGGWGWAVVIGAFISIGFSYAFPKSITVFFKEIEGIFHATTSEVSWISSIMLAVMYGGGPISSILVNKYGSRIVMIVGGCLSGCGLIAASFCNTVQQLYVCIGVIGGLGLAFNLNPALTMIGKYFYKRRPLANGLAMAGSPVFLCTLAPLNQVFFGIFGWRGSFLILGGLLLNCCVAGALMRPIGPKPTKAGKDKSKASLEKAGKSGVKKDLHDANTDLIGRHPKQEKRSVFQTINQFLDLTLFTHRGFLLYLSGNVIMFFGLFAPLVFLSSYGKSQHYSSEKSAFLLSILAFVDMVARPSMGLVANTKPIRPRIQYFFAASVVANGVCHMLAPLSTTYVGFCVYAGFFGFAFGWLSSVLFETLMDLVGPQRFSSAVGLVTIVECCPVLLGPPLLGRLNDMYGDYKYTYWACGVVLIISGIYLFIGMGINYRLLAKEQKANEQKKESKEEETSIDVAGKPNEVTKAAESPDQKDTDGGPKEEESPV
How it was run: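 A-673 cells were grown in RPMI-1640 with 5% FBS. Test compound or AZD3965 was added 1 h before BrPA, with DMSO as the vehicle control. Viability was read by SRB staining after TCA fixation, with absorbance at 560 nm.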

A673 [5] = assay: Growth inhibition of human A673 cells assessed as reduction in cell viability up to 10 uM after 48 hrs by SRB assay; type: functional, cell-based; how it was run: as §1
SK-ES1 = assay: Growth inhibition of human SK-ES-1 cells assessed as reduction in cell viability after 48 hrs by SRB assay; type: functional; settings: SK-ES1, 48 h; how it was run: as §1
Daoy = assay: Growth inhibition of human DaOY cells assessed as reduction in cell viability up to 10 uM after 48 hrs by SRB assay; type: functional, cell-based; how it was run: as §2
D341 cell line = assay: Growth inhibition of human D341 cells assessed as reduction in cell viability after 48 hrs by SRB assay; type: functional; settings: D341, 48 h; how it was run: as §2
HCC1806 = assay: Growth inhibition of human HCC1806 cells assessed as reduction in cell viability up to 10 uM after 48 hrs by SRB assay; type: functional, cell-based; how it was run: as §1

## CCCC/C=C\CCCCCCCCCCC[C@H](O)C[C@]1(O)CC(=O)C=C[C@H]1O
Hep293TT
  GI50: 390 nM
[1]
  GI50: 180 nM
[2]
  GI50: 400 nM
A673 [3]
  GI50: 580 nM

## CCCC/C=C\CCCCCCCCCCC[C@@H]1C[C@]2(O)CC(=O)C[C@H](O1)[C@@H]2O
HeLa
  IC50: 3000 to 30000 nM
A2780
  IC50: 3000 to 30000 nM
HCT-15
  IC50: 3000 to 30000 nM

## CCCC/C=C\CCCCCCCCCCC[C@H](O)Cc1cc(O)ccc1O
Hep293TT
  GI50: 700 nM
[1]
  GI50: 120 nM
[2]
  GI50: 240 nM
A673 [3]
  GI50: 320 nM

## CCCC/C=C\CCCCCCCCC[C@H](O)Cc1cc(O)ccc1O
Hep293TT
  GI50: 1020 nM
[1]
  GI50: 170 nM
[2]
  GI50: 80 nM
A673 [3]
  GI50: 160 nM

## Cc1[nH]nc(C(F)(F)F)c1Cc1sc2c(c1C(=O)N1C[C@](C)(O)CO1)c(=O)n(C)c(=O)n2C(C)C
[4]
  inhibition: Active
A673 [5]
  growth inhibition (GI): inactive

## CCCC/C=C\CCCCCCCCC[C@H](O)C[C@]1(O)CC(=O)C=C[C@H]1O
Hep293TT
  GI50: 500 nM
[1]
  GI50: 240 nM
[2]
  GI50: 410 nM
A673 [3]
  GI50: 650 nM

## CCCC/C=C\CCCCCCCCCCCc1cc2cc(O)ccc2o1
Hep293TT
  GI50: > 10000 nM
[1]
  GI50: > 10000 nM
SK-ES1
  GI50: 120 nM
[4]
  inhibition: Active
Daoy
  growth inhibition (GI): inactive
[2]
  GI50: 70 nM
D341 cell line
  GI50: 20 nM
A673 [3]
  GI50: 190 nM
HCC1806
  growth inhibition (GI): inactive
